Experimental data: PubChem BioAssay AID588748 (Vanderbilt Specialized Chemistry Center, 2011)
One block for each compound: values may come before it. Calls of active or inactive are those of the source.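 The calls were made as follows: active = a clear dose-dependent boost of the acetylcholine calcium response in rat M2 cells, with a fitted potency; inactive = the rest.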

Target: Muscarinic acetylcholine receptor M2 (Rattus norvegicus) (UniProt P10980)
Assay: rat M2 positive allosteric modulation, dose response, counter-screen for M4 PAM project, CHO Gqi5 cells, calcium fluorescence (AID 588748)
Settings: CHO rM2/Gqi5 calcium mobilization, PAM mode, FDSS
In short: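 Material: CHO cells stably expressing rat M2 receptor and Gqi5 chimera; Times: compound 144 s before EC20 ACh, EC80 ACh 86 s later, 37 °C; Technique: Fluo-4 fluorescence of calcium mobilization.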

Sequence of Muscarinic acetylcholine receptor M2 (Rattus norvegicus) (P10980 whole entry, looked up): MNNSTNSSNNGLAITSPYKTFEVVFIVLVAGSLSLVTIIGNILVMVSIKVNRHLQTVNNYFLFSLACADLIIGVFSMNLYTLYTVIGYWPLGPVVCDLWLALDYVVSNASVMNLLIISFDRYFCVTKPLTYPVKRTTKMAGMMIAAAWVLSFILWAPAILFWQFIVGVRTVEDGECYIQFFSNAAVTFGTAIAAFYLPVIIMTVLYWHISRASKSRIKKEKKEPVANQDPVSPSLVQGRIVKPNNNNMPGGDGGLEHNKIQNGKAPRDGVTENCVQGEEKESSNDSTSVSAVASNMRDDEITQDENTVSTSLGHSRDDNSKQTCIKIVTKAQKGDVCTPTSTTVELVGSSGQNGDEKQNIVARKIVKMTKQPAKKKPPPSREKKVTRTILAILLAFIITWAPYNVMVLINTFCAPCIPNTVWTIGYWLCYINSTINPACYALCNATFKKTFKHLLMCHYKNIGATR

SMILES: Cc1nc2sc(C(=O)NC3CC3)c(N)c2c(C)c1Cl
EC50: 0.64 µM

SMILES: Cc1nc2sc(C(=O)NCc3nccs3)c(N)c2c(C)c1Cl
percent of ACh max response (at 30 µM (top of the series)): inactive

SMILES: Cc1nc2sc(C(=O)NCc3cccnc3)c(N)c2c(C)c1Cl
percent of ACh max response (at 45.3 µM (top of the series)): inactive

SMILES: Cc1nc2sc(C(=O)NCCc3ccncc3)c(N)c2c(C)c1Cl
percent of ACh max response (at 30 µM (top of the series)): inactive

The remaining lines, values ahead:

percent of ACh max response (at 37.4 µM (top of the series)): inactive
SMILES: Cc1nc2sc(C(=O)NCc3ccccc3)c(N)c2c(C)c1Cl

percent of ACh max response (at 30 µM (top of the series)): inactive
SMILES: Cc1nc2sc(C(=O)NCc3cccc(F)c3F)c(N)c2c(C)c1Cl

percent of ACh max response (at 45.3 µM (top of the series)): inactive
SMILES: Cc1nc2sc(C(=O)NCc3ccncc3)c(N)c2c(C)c1Cl

percent of ACh max response (at 30 µM (top of the series)): inactive
SMILES: Cc1nc2sc(C(=O)NCc3ccncn3)c(N)c2c(C)c1Cl

percent of ACh max response (at 36.8 µM (top of the series)): inactive
SMILES: Cc1nc2sc(C(=O)NCc3ccc4c(c3)OCO4)c(N)c2c(C)c1Cl
